Assay results published in ChEMBL document CHEMBL1128218, “New alpha-thiol dipeptide dual inhibitors of angiotensin-I converting enzyme and neutral endopeptidase EC 3.4.24.11” (J Med Chem, 1995).

Legend:
Neprilysin = biological target: T1, Neprilysin (Rattus norvegicus, UniProt P07861); assay: Evaluation of in vitro inhibitory activity against Neutral endopeptidase
T1 sequence (P07861 whole entry): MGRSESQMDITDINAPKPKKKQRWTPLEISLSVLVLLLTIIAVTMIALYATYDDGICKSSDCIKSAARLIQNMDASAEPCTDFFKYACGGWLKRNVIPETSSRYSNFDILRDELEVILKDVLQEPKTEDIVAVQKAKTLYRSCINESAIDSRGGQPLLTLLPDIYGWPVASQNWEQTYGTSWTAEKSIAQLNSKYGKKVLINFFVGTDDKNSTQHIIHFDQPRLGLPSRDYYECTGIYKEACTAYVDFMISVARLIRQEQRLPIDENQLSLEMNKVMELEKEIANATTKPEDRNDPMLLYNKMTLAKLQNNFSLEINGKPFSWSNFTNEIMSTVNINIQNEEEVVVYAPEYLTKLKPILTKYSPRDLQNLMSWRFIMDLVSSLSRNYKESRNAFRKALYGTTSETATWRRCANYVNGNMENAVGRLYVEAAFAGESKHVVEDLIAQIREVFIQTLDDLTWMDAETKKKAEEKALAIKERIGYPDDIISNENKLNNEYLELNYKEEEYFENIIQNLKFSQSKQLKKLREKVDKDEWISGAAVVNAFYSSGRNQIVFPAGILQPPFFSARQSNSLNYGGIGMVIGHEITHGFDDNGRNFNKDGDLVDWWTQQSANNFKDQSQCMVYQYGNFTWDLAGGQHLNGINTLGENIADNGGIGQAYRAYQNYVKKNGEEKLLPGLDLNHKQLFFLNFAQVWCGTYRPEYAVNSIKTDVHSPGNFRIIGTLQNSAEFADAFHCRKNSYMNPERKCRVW
In short: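 Rat kidney cortex membrane homogenate (4.2 μg protein) preincubated 10 min at 25 °C with increasing inhibitor concentrations. Then 500 μM GAAP (final) in 50 mM Tris pH 7.4 with leucine aminopeptidase M, 25 min at 25 °C. Done in duplicate; IC50 from curves of seven points near the IC50.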

[1] = biological target: T2, Angiotensin-converting enzyme (Rattus norvegicus) (UniProt P47820); assay: Evaluation of plasma inhibition of Angiotensin I converting enzyme activity in conscious rat 6 hours after intravenous administration at a dose of 10 mg/kg; type: functional, organism-based; design: dose 10 mg/kg
T2 sequence (whole entry): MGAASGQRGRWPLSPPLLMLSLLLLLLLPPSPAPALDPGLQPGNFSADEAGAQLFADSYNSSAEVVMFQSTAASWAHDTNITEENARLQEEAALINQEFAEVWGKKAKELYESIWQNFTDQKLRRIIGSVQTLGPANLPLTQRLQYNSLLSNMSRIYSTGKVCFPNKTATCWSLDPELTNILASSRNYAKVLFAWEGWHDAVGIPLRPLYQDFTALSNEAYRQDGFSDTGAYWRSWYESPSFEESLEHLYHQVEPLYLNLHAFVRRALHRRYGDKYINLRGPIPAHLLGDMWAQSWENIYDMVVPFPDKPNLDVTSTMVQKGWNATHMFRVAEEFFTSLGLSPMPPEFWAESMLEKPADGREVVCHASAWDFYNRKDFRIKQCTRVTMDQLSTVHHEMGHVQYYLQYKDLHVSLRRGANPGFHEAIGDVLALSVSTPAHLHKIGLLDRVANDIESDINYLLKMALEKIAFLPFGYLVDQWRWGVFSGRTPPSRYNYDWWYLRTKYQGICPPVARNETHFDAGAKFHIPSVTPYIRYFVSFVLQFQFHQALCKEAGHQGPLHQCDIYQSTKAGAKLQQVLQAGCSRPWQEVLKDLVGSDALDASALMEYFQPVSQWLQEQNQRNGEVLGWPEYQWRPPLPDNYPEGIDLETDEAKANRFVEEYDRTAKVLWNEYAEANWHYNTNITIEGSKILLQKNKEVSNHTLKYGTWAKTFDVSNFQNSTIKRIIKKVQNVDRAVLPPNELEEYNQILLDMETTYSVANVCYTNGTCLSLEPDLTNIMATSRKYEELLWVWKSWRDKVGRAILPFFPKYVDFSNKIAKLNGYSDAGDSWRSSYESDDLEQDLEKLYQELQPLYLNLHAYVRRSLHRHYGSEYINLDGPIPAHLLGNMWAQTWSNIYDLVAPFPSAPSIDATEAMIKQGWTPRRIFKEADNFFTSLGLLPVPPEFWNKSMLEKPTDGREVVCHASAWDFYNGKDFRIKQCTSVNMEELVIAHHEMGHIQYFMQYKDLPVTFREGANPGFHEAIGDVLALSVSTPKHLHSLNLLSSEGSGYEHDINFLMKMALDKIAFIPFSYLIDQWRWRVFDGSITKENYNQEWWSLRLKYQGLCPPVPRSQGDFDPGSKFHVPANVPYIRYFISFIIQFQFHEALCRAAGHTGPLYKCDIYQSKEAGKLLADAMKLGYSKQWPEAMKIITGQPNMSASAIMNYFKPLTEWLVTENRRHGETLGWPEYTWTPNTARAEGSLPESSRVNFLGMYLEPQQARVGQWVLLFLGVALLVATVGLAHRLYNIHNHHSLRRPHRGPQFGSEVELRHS
In short: (§1)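 Male conscious normotensive Sprague-Dawley rats (275-390 g) fitted the day before with femoral arterial and venous catheters under methohexital anesthesia. Three angiotensin-I challenges (300 ng/kg iv) given as baseline. Compound given iv, ia or po (12.3 mg/kg po dose in 3% cornstarch at 1 mg/mL), then AI challenges repeated at set times. Pressor response compared with the mean baseline response and expressed as % inhibition.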

[2] = biological target: T2, Angiotensin-converting enzyme (Rattus norvegicus); assay: Evaluation of plasma inhibition of Angiotensin I converting enzyme activity in conscious rat 2 hour after oral administration at a dose of 10 mg/kg; type: functional, organism-based; design: dose 10 mg/kg
[3] = biological target: T2, Angiotensin-converting enzyme (Rattus norvegicus); assay: Evaluation of plasma inhibition of Angiotensin I converting enzyme activity in conscious rat 1 hour after oral administration at a dose of 10 mg/kg; type: functional, organism-based; design: dose 10 mg/kg
[4] = biological target: T2, Angiotensin-converting enzyme (Rattus norvegicus); assay: Evaluation of plasma inhibition of Angiotensin I converting enzyme activity in conscious rat 4 hour after oral administration at a dose of 10 mg/kg; type: functional, organism-based; design: dose 10 mg/kg
[5] = biological target: T2, Angiotensin-converting enzyme (Rattus norvegicus); assay: Evaluation of plasma inhibition of Angiotensin I converting enzyme activity in conscious rat 6 hour after oral administration at a dose of 10 mg/kg; type: functional, organism-based; design: dose 10 mg/kg; in short: as §1

IC50 (Neprilysin)	inhibition [1]	inhibition [2]	inhibition [3]	inhibition [4]	inhibition [5]	SMILES
5 nM	17%	–	–	–	–	CC(C)[C@H](S)C(=O)NC1(C(=O)N[C@@H](Cc2ccc(O)cc2)C(=O)O)CC1
25 nM	9%	–	–	–	–	CC(C)[C@H](S)C(=O)NC1(C(=O)N[C@@H](Cc2ccc(O)cc2)C(=O)O)Cc2ccccc2C1
3 nM	17%	–	–	–	–	O=C(O)[C@H](Cc1ccc(O)cc1)NC(=O)C1(NC(=O)[C@@H](S)Cc2ccccc2)CCCC1
2.1 nM	82%	50%	45%	29%	26%	CC(C)[C@H](S)C(=O)NC1(C(=O)N[C@@H](Cc2c[nH]c3ccccc23)C(=O)O)CCCC1
15 nM	–	–	–	–	–	O=C(CS)NC1(C(=O)N[C@@H](Cc2ccc(O)cc2)C(=O)O)CCCC1
3 nM	17%	–	–	–	–	CC(C)[C@H](S)C(=O)NC1(C(=O)N[C@@H](Cc2ccccn2)C(=O)O)CCCC1
1.8 nM	28%	–	–	–	–	CC(C)[C@H](S)C(=O)NC1(C(=O)N[C@@H](Cc2ccc(F)cc2)C(=O)O)CCCC1
1.5 nM	29%	–	–	–	–	CC(C)[C@H](S)C(=O)NC1(C(=O)N[C@@H](Cc2cccs2)C(=O)O)CCCC1
2.6 nM	71%	–	–	–	–	CC(C)[C@H](S)C(=O)NC1(C(=O)N[C@@H](Cc2ccsc2)C(=O)O)CCCC1
9.2 nM	67%	–	–	–	–	CC(C)[C@H](S)C(=O)NC(C)(C)C(=O)N[C@@H](Cc1ccc(O)cc1)C(=O)O
6.4 nM	–	–	–	–	–	CC(C)[C@H](S)C(=O)NC1(C(=O)N[C@@H](Cc2ccc(O)cc2)C(=O)O)CCOCC1
1.2 nM	75%	–	–	–	–	CC(C)[C@H](S)C(=O)NC1(C(=O)N[C@@H](CCc2ccccc2)C(=O)O)CCCC1
1.5 nM	68%	59%	48%	36%	15%	CC(C)[C@H](S)C(=O)NC1(C(=O)N[C@@H](Cc2ccc(O)cc2)C(=O)O)CCCC1
